Measurements from ChEMBL document CHEMBL1165950, “Design and synthesis of new potent anticancer pyrazoles with high FLT3 kinase inhibitory selectivity” (Bioorg Med Chem, 2010).

Assays:
Format in all cases: functional
TK-10 = assay: Cytotoxicity against human TK10 cells assessed as cell growth at 10 uM; conditions: read-out: Activity
Summary of the method: (§1)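 NCI-60 screen: cells grown in RPMI 1640 with 5% FBS and 2 mM L-glutamine, plated at 5000–40,000 cells/well according to doubling time, and preincubated 24 h at 37 °C, 5% CO2. The single 10 µM dose (DMSO stock) was added, then incubated 48 h. Cells were TCA-fixed and stained with 0.4% SRB, read at 515 nm, and growth % calculated against time-zero and control plates.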

SK-MEL-2 = assay: Cytotoxicity against human SK-MEL-2 cells assessed as cell growth at 10 uM; conditions: read-out: Activity; summary of the method: as §1
EKVX = assay: Cytotoxicity against human EKVX cells assessed as cell growth at 10 uM; conditions: read-out: Activity
Summary of the method: (§2)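 Single-dose NCI-60 screen at 10 µM. Cells were grown in RPMI 1640 with 5% FBS and 2 mM L-glutamine, then treated for 48 h at 37 °C. Protein was measured by SRB staining with absorbance at 515 nm. Percentage growth was recorded, and inhibition percentage was calculated as 100 minus growth percentage.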

NCI-H322M = assay: Cytotoxicity against human NCI-H322M cells assessed as cell growth at 10 uM; conditions: read-out: Activity; summary of the method: as §1
[1] = Growth inhibition of human NCI60 cells at 10 uM after 48 hrs by sulforhodamine B assay relative to control; conditions: NCI60, 48 h, read-out: GI
Summary of the method: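 Single-dose NCI screen at 10 µM across the 60-line panel, 48 h exposure at 37 °C after a 24 h preincubation. Adherent cells were fixed with cold TCA and stained with 0.4% SRB, and absorbance was read at 515 nm. Inhibition % was taken as 100 minus growth %, and the mean across all lines was reported.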

HL-60(TB) = assay: Cytotoxicity against human HL-60(TB) cells assessed as cell growth at 10 uM; conditions: read-out: Activity
Summary of the method: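 NCI 60-cell panel screen at a single concentration of 10 µM. Cells are grown in RPMI 1640 with 5% FBS and 2 mM L-glutamine and read by SRB protein staining at 515 nm. Percent growth is measured relative to time-zero and untreated controls; inhibition % is 100 minus growth %.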

UACC-257 = assay: Cytotoxicity against human UACC257 cells assessed as cell growth at 10 uM; conditions: read-out: Activity; summary of the method: as §1
SF-268 = assay: Cytotoxicity against human SF268 cells assessed as cell growth at 10 uM; conditions: read-out: Activity; summary of the method: as §1
IGROV-1 = assay: Cytotoxicity against human IGROV1 cells assessed as cell growth at 10 uM; conditions: read-out: Activity; summary of the method: as §2
NCI-H522 = assay: Cytotoxicity against human NCI-H522 cells assessed as cell growth at 10 uM; conditions: read-out: Activity; summary of the method: as §1
K562 = assay: Cytotoxicity against human K562 cells assessed as cell growth at 10 uM; conditions: read-out: Activity; summary of the method: as §2
SF-295 = assay: Cytotoxicity against human SF295 cells assessed as cell growth at 10 uM; conditions: read-out: Activity; summary of the method: as §1
OVCAR-8 = assay: Cytotoxicity against human OVCAR8 cells assessed as cell growth at 10 uM; conditions: read-out: Activity; summary of the method: as §1
SK-MEL-5 = assay: Cytotoxicity against human SK-MEL-5 cells assessed as cell growth at 10 uM; conditions: read-out: Activity; summary of the method: as §1
NCI-H460 = assay: Cytotoxicity against human NCI-H460 cells assessed as cell growth at 10 uM; conditions: read-out: Activity; summary of the method: as §1
[2] = Cytotoxicity against human Hs 578T cells assessed as cell growth at 10 uM; conditions: read-out: Activity; summary of the method: as §2
NCI/ADR-RES = assay: Cytotoxicity against human NCI/ADR-RES cells assessed as cell growth at 10 uM; conditions: read-out: Activity; summary of the method: as §1
LOX IMVI = assay: Cytotoxicity against human LOXIMVI cells assessed as cell growth at 10 uM; conditions: read-out: Activity; summary of the method: as §1
A498 = assay: Cytotoxicity against human A498 cells assessed as cell growth at 10 uM; conditions: read-out: Activity; summary of the method: as §2
CAKI-1 = assay: Cytotoxicity against human Caki1 cells assessed as cell growth at 10 uM; conditions: read-out: Activity; summary of the method: as §2
T47D = assay: Cytotoxicity against human T47D cells assessed as cell growth at 10 uM; conditions: read-out: Activity; summary of the method: as §1
UACC-62 = assay: Cytotoxicity against human UACC62 cells assessed as cell growth at 10 uM; conditions: read-out: Activity; summary of the method: as §1
SW-620 = assay: Cytotoxicity against human SW620 cells assessed as cell growth at 10 uM; conditions: read-out: Activity; summary of the method: as §1
U-251 = assay: Cytotoxicity against human U251 cells assessed as cell growth at 10 uM; conditions: read-out: Activity; summary of the method: as §1
786-0 = assay: Cytotoxicity against human 786-0 cells assessed as cell growth at 10 uM; conditions: read-out: Activity; summary of the method: as §2
MDA-MB-468 = assay: Cytotoxicity against human MDA-MB-468 cells assessed as cell growth at 10 uM; conditions: read-out: Activity; summary of the method: as §1
CCRF-CEM = assay: Cytotoxicity against human CCRF-CEM cells assessed as cell growth at 10 uM; conditions: read-out: Activity; summary of the method: as §2
SNB-19 = assay: Cytotoxicity against human SNB19 cells assessed as cell growth at 10 uM; conditions: read-out: Activity; summary of the method: as §1
Malme-3M = assay: Cytotoxicity against human MALME-3M cells assessed as cell growth at 10 uM; conditions: read-out: Activity; summary of the method: as §1
SR = assay: Cytotoxicity against human SR cells assessed as cell growth at 10 uM; conditions: read-out: Activity; summary of the method: as §1
NCI-H226 = assay: Cytotoxicity against human NCI-H226 cells assessed as cell growth at 10 uM; conditions: read-out: Activity; summary of the method: as §1
BT-549 = assay: Cytotoxicity against human BT549 cells assessed as cell growth at 10 uM; conditions: read-out: Activity; summary of the method: as §2
UO-31 = assay: Cytotoxicity against human UO31 cells assessed as cell growth at 10 uM; conditions: read-out: Activity; summary of the method: as §1
SK-MEL-28 = assay: Cytotoxicity against human SK-MEL-28 cells assessed as cell growth at 10 uM; conditions: read-out: Activity; summary of the method: as §1
[3] = Cytotoxicity against human […] cells assessed as cell growth at 10 uM; conditions: read-out: Activity; summary of the method: as §1
SNB-75 = assay: Cytotoxicity against human SNB75 cells assessed as cell growth at 10 uM; conditions: read-out: Activity; summary of the method: as §1
HOP-92 = assay: Cytotoxicity against human HOP92 cells assessed as cell growth at 10 uM; conditions: read-out: Activity; summary of the method: as §2
HCC 2998 = assay: Cytotoxicity against human HCC2998 cells assessed as cell growth at 10 uM; conditions: read-out: Activity; summary of the method: as §2
HT-29 = assay: Cytotoxicity against human HT-29 cells assessed as cell growth at 10 uM; conditions: read-out: Activity; summary of the method: as §2
MOLT-4 = assay: Cytotoxicity against human MOLT4 cells assessed as cell growth at 10 uM; conditions: read-out: Activity; summary of the method: as §1
SN12C = assay: Cytotoxicity against human SN12C cells assessed as cell growth at 10 uM; conditions: read-out: Activity; summary of the method: as §1
DU-145 = assay: Cytotoxicity against human DU145 cells assessed as cell growth at 10 uM; conditions: read-out: Activity; summary of the method: as §2
M14 = assay: Cytotoxicity against human M14 cells assessed as cell growth at 10 uM; conditions: read-out: Activity; summary of the method: as §1
NCI-H23 = assay: Cytotoxicity against human NCI-H23 cells assessed as cell growth at 10 uM; conditions: read-out: Activity; summary of the method: as §1
RXF 393 = assay: Cytotoxicity against human RXF393 cells assessed as cell growth at 10 uM; conditions: read-out: Activity; summary of the method: as §1
HCT-15 = assay: Cytotoxicity against human HCT15 cells assessed as cell growth at 10 uM; conditions: read-out: Activity; summary of the method: as §2
OVCAR-3 = assay: Cytotoxicity against human OVCAR-3 cells assessed as cell growth at 10 uM; conditions: read-out: Activity; summary of the method: as §1
KM12 = assay: Cytotoxicity against human KM12 cells assessed as cell growth at 10 uM; conditions: read-out: Activity; summary of the method: as §1
OVCAR-4 = assay: Cytotoxicity against human OVCAR4 cells assessed as cell growth at 10 uM; conditions: read-out: Activity; summary of the method: as §1
ACHN = assay: Cytotoxicity against human ACHN cells assessed as cell growth at 10 uM; conditions: read-out: Activity; summary of the method: as §2
MDA-MB-231 = assay: Cytotoxicity against human MDA-MB-231 cells assessed as cell growth at 10 uM; conditions: read-out: Activity; summary of the method: as §1
COLO 205 = assay: Cytotoxicity against human COLO205 cells assessed as cell growth at 10 uM; conditions: read-out: Activity; summary of the method: as §2
HCT-116 = assay: Cytotoxicity against human HCT116 cells assessed as cell growth at 10 uM; conditions: read-out: Activity; summary of the method: as §2
MDA-MB-435 = assay: Cytotoxicity against human MDA-MB-435 cells assessed as cell growth at 10 uM; conditions: read-out: Activity; summary of the method: as §1
A549 = assay: Cytotoxicity against human A549 cells assessed as cell growth at 10 uM; conditions: read-out: Activity; summary of the method: as §2
MCF7 = assay: Cytotoxicity against human MCF7 cells assessed as cell growth at 10 uM; conditions: read-out: Activity; summary of the method: as §1
SF-539 = assay: Cytotoxicity against human SF539 cells assessed as cell growth at 10 uM; conditions: read-out: Activity; summary of the method: as §1
HOP-62 = assay: Cytotoxicity against human HOP62 cells assessed as cell growth at 10 uM; conditions: read-out: Activity; summary of the method: as §2
SK-OV-3 = assay: Cytotoxicity against human SKOV3 cells assessed as cell growth at 10 uM; conditions: read-out: Activity; summary of the method: as §1
OVCAR-5 = assay: Cytotoxicity against human OVCAR5 cells assessed as cell growth at 10 uM; conditions: read-out: Activity; summary of the method: as §1
PC-3 = assay: Cytotoxicity against human PC3 cells assessed as cell growth at 10 uM; conditions: read-out: Activity; summary of the method: as §1

COc1cc(C)cc(-c2nn(CC#N)cc2-c2ccnc(-c3cccc(NC(C)=O)c3)c2)c1
growth at 10 µM (TK-10): 87.1%
growth at 10 µM (SK-MEL-2): 92.1%
growth at 10 µM (EKVX): 101%
growth at 10 µM (NCI-H322M): 96.9%
inhibition of growth at 10 µM [1]: 1.18%
growth at 10 µM (HL-60(TB)): 74.9%
growth at 10 µM (UACC-257): 89.7%
growth at 10 µM (SF-268): 97.3%
growth at 10 µM (IGROV-1): 98.4%
growth at 10 µM (NCI-H522): 82.5%
growth at 10 µM (K562): 86.4%
growth at 10 µM (SF-295): 102%
growth at 10 µM (OVCAR-8): 88%
growth at 10 µM (SK-MEL-5): 36.9%
growth at 10 µM (NCI-H460): 107%
growth at 10 µM [2]: 99%
growth at 10 µM (NCI/ADR-RES): 87.3%
growth at 10 µM (LOX IMVI): 97.5%
growth at 10 µM (A498): 74.2%
growth at 10 µM (CAKI-1): 77.3%
growth at 10 µM (T47D): 79.3%
growth at 10 µM (UACC-62): 81.7%
growth at 10 µM (SW-620): 104%
growth at 10 µM (U-251): 94.3%
growth at 10 µM (786-0): 84%
growth at 10 µM (MDA-MB-468): 82.8%
growth at 10 µM (CCRF-CEM): 83.9%
growth at 10 µM (SNB-19): 89.6%
growth at 10 µM (Malme-3M): 108%
growth at 10 µM (SR): 80.9%
growth at 10 µM (NCI-H226): 93.1%
growth at 10 µM (BT-549): 79.1%
growth at 10 µM (UO-31): 63.6%
growth at 10 µM (SK-MEL-28): 104%
growth at 10 µM [3]: 73.9%
growth at 10 µM (SNB-75): 72.4%
growth at 10 µM (HOP-92): 79.6%
growth at 10 µM (HCC 2998): 101%
growth at 10 µM (HT-29): 99.4%
growth at 10 µM (MOLT-4): 82.8%
growth at 10 µM (SN12C): 83%
growth at 10 µM (DU-145): 105%
growth at 10 µM (M14): 96.3%
growth at 10 µM (NCI-H23): 95.3%
growth at 10 µM (RXF 393): 81.5%
growth at 10 µM (HCT-15): 94.5%
growth at 10 µM (OVCAR-3): 109%
growth at 10 µM (KM12): 109%
growth at 10 µM (OVCAR-4): 99.7%
growth at 10 µM (ACHN): 88%
growth at 10 µM (MDA-MB-231): 86.5%
growth at 10 µM (COLO 205): 93.5%
growth at 10 µM (HCT-116): 96.4%
growth at 10 µM (MDA-MB-435): 99.6%
growth at 10 µM (A549): 86.7%
growth at 10 µM (MCF7): 85%
growth at 10 µM (SF-539): 84.5%
growth at 10 µM (HOP-62): 98.5%
growth at 10 µM (SK-OV-3): 93.3%
growth at 10 µM (OVCAR-5): 91.6%
growth at 10 µM (PC-3): 85.8%
